Source: PubChem BioAssay (several laboratories)
CSN inh: CSN deneddylation inhibition; Q92905; hit rate 0.38% among 360,000; inhibition, % at 12.5 µM; Purified CSN, SCF-Nedd8-OG deneddylation, fluorescence polarization;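 active = pattern-corrected inhibition above about 35%, with an unprinted fluorescence ratio check between 0.5 and 1.5, limit read from the data, passing the limit was not always enough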;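 note: 0% = enzyme with substrate and 100% = substrate without enzyme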
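test system = HEK293T-derived human Csn5 enzyme | amount = 0.24 nM Csn5 enzyme, final concentration | medium = Tris/NaCl/DTT buffer, pH 7.5 | schedule = 90 min reaction at room temperature | signal = FP | evaluation = inhibition of Csn5 cleavage, % | compound dosing = single dose of 12.5 µM compound with 0.25% DMSO | probe or stimulus = 10 nM SCFSkp2-Nedd8OG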
Rpn11 inh: blocks the human proteasome subunit Rpn11. O00487. human 26S proteasome, Ub4-pepOG fluorescence polarization; 20S core pre-blocked with epoxomicin. hit rate 0.59% among 360,000. inhibition, % at 20 µM;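 active = inhibition at 20 µM, scaled to each plate's controls, above about 33%, limit read from the data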
TPT1 inhibitor: blocks Candida albicans tRNA 2'-phosphotransferase; AID 1962; inhibition, % at 5 µM; recombinant caTPT1, FP RNA substrate dephosphorylation; hit rate 0.81% among 300,000;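 active = inhibition above the mean of all tested compounds plus 3 SD, set per screening campaign, cut at about 24% in these data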;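 note: plate controls were DMSO alone for no effect and ferristatin control at 100 nM for full effect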
IDE act: boosts human insulin-degrading enzyme activity in HEK cells; AID 493087; FAbeta-B cleavage, fluorescence polarization; 0% vehicle, 100% cell-free pure enzyme wells; P14735; hit rate 0.073% among 340,000; activation, % at 5.96 µM;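 active = activation above the mean of all tested compounds plus 3 SD, set per screening campaign, cut at about 17% in these data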
HNF4A DNA FP: change in binding of human HNF4 alpha to DNA | P41235 | HNF4a-FITC DNA binding, fluorescence polarization, 1 h | activity change, % at 10 µM | hit rate 0.3% among 360,000; in the data active = activity change above about 30%, passing the limit was not always enough
Target sequence (P41235 whole entry, looked up): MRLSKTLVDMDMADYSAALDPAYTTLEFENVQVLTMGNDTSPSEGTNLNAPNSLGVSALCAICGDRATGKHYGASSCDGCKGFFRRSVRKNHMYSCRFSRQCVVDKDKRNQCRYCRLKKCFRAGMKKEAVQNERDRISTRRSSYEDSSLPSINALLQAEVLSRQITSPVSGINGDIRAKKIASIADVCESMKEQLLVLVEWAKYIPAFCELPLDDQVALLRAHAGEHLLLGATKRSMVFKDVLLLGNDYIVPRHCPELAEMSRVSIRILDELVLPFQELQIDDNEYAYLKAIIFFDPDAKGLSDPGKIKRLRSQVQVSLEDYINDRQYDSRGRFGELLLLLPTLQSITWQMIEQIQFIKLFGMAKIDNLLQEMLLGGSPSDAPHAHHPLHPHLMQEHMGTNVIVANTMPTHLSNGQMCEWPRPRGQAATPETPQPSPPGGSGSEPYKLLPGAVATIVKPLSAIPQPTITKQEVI
IDE inh: inhibits human insulin-degrading enzyme in HEK cells; inhibition, % at 5.59 µM; AID 434962; FAbetaB cleavage, fluorescence polarization; P14735; hit rate 0.41% among 320,000;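 active = percent inhibition above the average of all tested compounds plus 3 SD, set per screening campaign, cut at about 16% in these data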;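 note: IDE supplied by intact live HEK cells; FP after avidin binding of uncleaved biotin substrate so inhibition keeps polarization high; 0% = DMSO wells and 100% = 60 µM reference IDE inhibitor Ii1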
* marks the source's active call; other numbers are inactive results; nt = no result given; + = active, no number. Hits are enriched below; roughly 1.7% of the tested compounds scored in any of these assays.

SMILES	CSN inh	Rpn11 inh	TPT1 inhibitor	IDE act	HNF4A DNA FP	IDE inh
O=C(COc1ccc(Cl)cc1)NCCNC(=O)c1ccccn1	0.8	6.1	-2.8	2.1	55.5*	1.4
CC(=O)Nc1ccc(C(=O)CS(=O)(=O)c2ccc(C)cc2)cc1	0.2	-3.4	-0.8	4.0	0.5	1.9
CC(C)C(=O)N1CCCC1(C)C(=O)Nc1ccccc1 (stereo not given)	3.6	-2.2	nt	nt	4.1	nt
O=c1cc(/C=C/c2c(F)cccc2Cl)[nH]c2ccccc12	-4.7	88.4*	-5.0	-2.6	-2.1	9.5
O=C(COc1ccc2c(-c3ccccc3)cc(=O)oc2c1)Nc1cccnc1	49.0*	21.8	1.4	-0.4	10.6	0.7
COc1ccc(-c2cnc3c(NC(C)=O)cc(-c4ccsc4)cn23)cc1OC	27.5	54.5*	nt	nt	17.4	nt
OCCCc1nc2n(n1)C(c1ccccc1Cl)C=C(c1cccs1)N2 (stereo not given)	3.4	-25.2	24.2*	-3.9	22.0	4.2
Cc1cccc(C)c1NC(=O)C(c1ccc(-c2ccccc2)cc1)n1c(=O)c(-c2ccco2)nc2ccccc21 (stereo not given)	43.9*	nt	nt	nt	21.2	nt
Cc1cc(C)c(C(=O)OCC(=O)Nc2cccc(S(=O)(=O)N3CCCCC3)c2)c(C)c1	+	-0.7	2.0	1.9	-3.9	3.0
COc1ccc(/C=C2\Oc3cc(OCC(=O)N4CCC(C(=O)O)CC4)ccc3C2=O)c(OC)c1OC	-2.5	0.1	2.2	23.3*	4.0	-14.9
Cc1cccc(C(O)c2ncc(-c3ccc(Cl)cc3)[nH]2)c1C (stereo not given)	-0.9	-3.7	nt	nt	-15.2	nt
COc1cccc(NC(=O)c2ccccc2)c1	-0.8	-1.3	2.3	4.3	0.3	0.0
COCc1ccc(CN2CCC(n3nccc3NC(=O)c3ccc4c(c3)OCO4)CC2)o1	-1.8	2.8	nt	nt	3.2	nt
CCCCCCCC(=O)N/N=C(\C)c1cccnc1	58.4*	-2.7	-5.5	1.5	-3.1	3.4
Cc1nc(SCc2ccc(Cl)c(Cl)c2)n[nH]1	3.2	-2.9	nt	0.9	117.8*	nt
Clc1cc(Cl)c2nc(N3CCCC3)sc2c1	41.0*	5.4	-0.4	-3.9	-2.7	5.2
CC(=O)c1csc(COc2ccccc2)n1	2.1	2.2	-1.5	1.4	62.9*	8.0
Cc1cc(O)ccc1N/C=C/c1onc(C)c1[N+](=O)[O-]	1.3	3.5	4.5	2.0	-1.7	-3.5
CCOC(=O)[C@]12CCC=C1N(Cc1ccco1)C(=O)[C@H](CC(=O)NCCc1ccccc1OC)C2	1.2	nt	nt	nt	-1.9	nt
C#CCOCCOCCOCCNc1nc(N2CCN(C(=O)CCCCCCCCCCNC(=O)[C@H](CCCCN)n3cc(C)nn3)CC2)nc(N2CCN(C(=O)CCCCCCCCCCNC(=O)[C@H](CCCCN)n3cc(CCCC(=O)O)nn3)CC2)n1	14.1	-23.4	-4.7	3.2	37.8*	5.0
Cc1cccc(C)c1-n1nnnc1-c1nc2cc3ccccc3cc2[nH]c1=O	2.8	nt	nt	nt	-9.7	nt
Cc1ccc(NC(=O)CN2C(=O)NC(C)(C)C2=O)cc1S(=O)(=O)N1CCCCCC1	-0.3	1.6	nt	4.3	33.1*	nt
COc1cc(OC)c2c(O)c3c(c(-c4c5c(c(O)c6c(OC)cc(OC)cc46)CO[C@@H](C)[C@H]5O)c2c1)[C@H](O)[C@H](C)OC3	27.9	72.4*	12.7	-5.1	4.6	6.2
COc1ccc(C2C(C#N)=C(N)Oc3cc(O)ccc32)cc1 (stereo not given)	-4.6	8.6	nt	-0.8	2.8	nt
NC(Cc1ccc(C(F)(F)F)cc1)c1csc(NC(=O)Nc2ccccc2Oc2ccccc2)n1 (stereo not given)	3.3	8.1	nt	nt	-5.0	nt
CC(Nc1ccc(F)cc1F)C(=O)NC(=O)NC1CCCCC1 (stereo not given)	0.2	0.5	0.0	3.2	144.4*	5.6
O=C(NCc1ccco1)c1cccc2c1C(=O)c1ccc(/C=C/c3ccccc3)cc1S2(=O)=O	55.4*	16.1	nt	-6.1	-18.5	7.5
